Series [1] can be described thus: Lipophilicity, logP of compound at 100 uM incubated for 90 mins by HPLC analysis. The series is classed as physicochemical. The conditions noted are these: for logP: 100 µM.
A short description of series [2]: AUC in mouse at 0.3 mg/kg, po. The series is classed as ADME, organism-based. Also on record: dose 0.3 mg/kg. The conditions noted are these: in vivo. The gist of the method: (§1)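 Mice (n=4) given oral gavage cassette of 4 compounds, each 0.3 mg/kg, dissolved in 20% PEG400 in oleic acid rich triglycerides; plasma PK parameters calculated by one-compartment model.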

A short description of series [3]: Tmax in mouse at 0.3 mg/kg, po. The series is classed as ADME, organism-based. The conditions noted are these: in vivo. The method in brief: as §1
Series [4] in a line: Cmax in mouse at 0.3 mg/kg, po. The series is classed as ADME, organism-based. Also on record: route oral, dose 0.3 mg/kg. The note with it: in vivo. The method in brief:
as §1

Series [5] in a line: Half life in mouse at 0.3 mg/kg, po. The conditions noted are these: in vivo. The series is classed as ADME, organism-based. The gist of the method:
as §1

In the case of `CC[C@H](C)C(=O)N1CCC(NC(=O)Nc2ccc(OC(F)(F)F)c(C(F)(F)F)c2)CC1`, the logP – broadly, the decadic logarithm of the partition coefficient of the neutral form, usually between octanol and water – in series [1] is given as 9.02.

Turning to `O=C(Nc1ccc(OC(F)(F)F)cc1)NC1CCN(C(=O)C2CCCOC2)CC1` (racemic), the AUC (usually concentration integrated over time) in series [2] was found to be 0.483 µM·h. In series [3], the Tmax (in general, the time from dosing to the highest level) came out at 6.5 h. Also, in series [4], the Cmax (commonly the peak of the concentration-time curve) turned out to be 38 nM. In addition, in series [5], the half-life (usually how long it takes for the measured level to halve) is 3.1 h.

In series [1], `CC[C@H](C)C(=O)N1CCC(NC(=O)Nc2ccc(C(F)(F)F)cc2)CC1` displayed a logP at […], 100 µM of 3.84.

In series [2], `O=C(Nc1ccc(OC(F)(F)F)cc1)NC1CCN(C(=O)C2CCOCC2)CC1` gave an AUC of 6.37 µM·h. Moreover, the Tmax in series [3] worked out at 4.2 h. The same molecule had a Cmax in series [4] of 381 nM. Further, in series [1], the logP at […], 100 µM is 3.26. For the same molecule, the half-life in series [5] was 6.3 h.

Molecule `O=C(Nc1ccc(C(F)(F)F)c(F)c1)NC1CCN(C(=O)C2CCCOC2)CC1` (stereo not given) yielded a logP at […], 100 µM in series [1] of 3.84.

`O=C(Nc1ccc(OC(F)(F)F)c(F)c1)NC1CCN(C(=O)C2(C(F)(F)F)CC2)CC1` displayed a logP at […], 100 µM in series [1] of 5.94.

The molecule `O=C(Nc1ccc(OC(F)(F)F)c(F)c1)NC1CCN(C(=O)N2CCOCC2)CC1` gave a logP at […], 100 µM in series [1] of 3.93.

In turn, `Cc1occc1C(=O)N1CCC(NC(=O)Nc2ccc(OC(F)(F)F)cc2)CC1` had a logP at […], 100 µM in series [1] of 4.3.

Take `CCOC(=O)N1CCC(NC(=O)Nc2ccc(OC(F)(F)F)c(F)c2)CC1`: the logP at […], 100 µM in series [1] turned out to be 5.94.

With `O=C(Nc1ccc(C(F)(F)F)cc1)NC1CCN(C(=O)C2=COCC2)CC1`, the lipophilicity (logP) at […], 100 µM in series [1] was found to be 3.37.

Take `O=C(Nc1ccc(C(F)(F)F)c(F)c1)NC1CCN(C(=O)C2CC2)CC1`: the log partition coefficient (logP) at […], 100 µM in series [1] came to 3.94.

Regarding `CC[C@H](C)C(=O)N1CCC(NC(=O)Nc2ccc(C(F)(F)F)cn2)CC1`, the logP in series [1] is recorded as 3.22.

Molecule `CC[C@H](C)C(=O)N1CCC(NC(=O)Nc2ccc(OC(F)(F)F)c(Cl)c2)CC1` returned a logP at […], 100 µM in series [1] of 7.7.

Molecule `CCC(=O)N1CCC(NC(=O)Nc2ccc(C(F)(F)F)c(F)c2)CC1` had a logP at […], 100 µM in series [1] of 3.76.

In series [2], `CC(C)C(=O)N1CCC(NC(=O)Nc2ccc(OC(F)(F)F)c(F)c2)CC1` came in with an AUC of 10.9 µM·h. In series [3], the Tmax is 10 h. Further, in series [4], the Cmax was 423 nM. Moreover, the half-life in series [5] is 6.6 h.

`O=C(Nc1ccc(C(F)(F)F)cc1)NC1CCN(C(=O)c2cc[nH]c2)CC1`: in series [1], the logP at […], 100 µM came out at 3.26.

In series [2], `CCC(=O)N1CCC(NC(=O)Nc2ccc(OC(F)(F)F)c(F)c2)CC1` registered an AUC of 13 µM·h. The Tmax in series [3] came to 6.7 h. In series [4], this molecule registered a Cmax of 479 nM. This molecule also showed a half-life in series [5] of 13 h.

Molecule `CC[C@H](C)C(=O)N1CCC(NC(=O)Nc2ccc(OC(F)(F)F)c(OC(F)(F)F)c2)CC1` displayed a logP in series [1] of 10.62.

Molecule `O=C(Nc1ccc(OC(F)(F)F)c(F)c1)NC1CCN(C(=O)C2CC2)CC1` came in with a logP at […], 100 µM in series [1] of 4.19.

In the case of `CCOC(=O)N1CCC(NC(=O)Nc2ccc(C(F)(F)F)c(F)c2)CC1`, the logP at […], 100 µM in series [1] was found to be 5.46.

The molecule `O=C(Nc1ccc(C(F)(F)F)c(F)c1)NC1CCN(C(=O)C2CCOCC2)CC1` registered a lipophilicity (logP) at […], 100 µM in series [1] of 3.52.

`O=C(Nc1ccc(C(F)(F)F)cc1)NC1CCN(C(=O)C2CCCOC2)CC1` (stereo not given): the logP at […], 100 µM in series [1] stood at 3.41.

Turning to `O=C(Nc1ccc(OC(F)(F)F)c(F)c1)NC1CCN(C(=O)C2CCOCC2)CC1`, the AUC in series [2] turned out to be 5.56 µM·h. In addition, in series [3], the Tmax worked out at 6.5 h. Further, in series [4], the Cmax stood at 332 nM. Also, the logP at […], 100 µM in series [1] amounted to 3.73. Also, the half-life in series [5] was 4.3 h.

Consider `O=C(Nc1ccc(C(F)(F)F)c(F)c1)NC1CCN(C(=O)C2(C(F)(F)F)CC2)CC1`, for which, in series [1], the logP at […], 100 µM came out at 5.52.

In turn, `O=C(Nc1ccc(OC(F)(F)F)c(F)c1)NC1CCN(C(=O)C2CCCOC2)CC1` (stereo not given) registered an AUC in series [2] of 0.785 µM·h. Also, in series [3], the Tmax amounted to 2.1 h. In series [4], this molecule displayed a Cmax of 112 nM. Besides, the half-life in series [5] is 3.2 h.

For the molecule `CC[C@H](C)C(=O)N1CCC(NC(=O)Nc2ccc(OC(F)(F)F)c(F)c2)CC1`, the AUC in series [2] was 2.17 µM·h. The Tmax in series [3] is 5.2 h. In series [4], this molecule displayed a Cmax of 166 nM. In series [5], this molecule had a half-life of 3.3 h.

Regarding `CC[C@H](C)C(=O)N1CCC(NC(=O)Nc2ccc(OC(F)(F)F)c(Br)c2)CC1`, the logP at […], 100 µM in series [1] was 8.07.

These data come from ChEMBL document CHEMBL4699543, “Preparation and evaluation of soluble epoxide hydrolase inhibitors with improved physical properties and potencies for treating diabetic neuropathic pain” (Bioorg Med Chem, 2020).
